{"data": "Assay results gathered from unrelated publications", "organism": "Klebsiella pneumoniae", "read-out": "microbial growth", "note": "Each line is one published result; the experiments were not run side by side."}
{"SMILES": "CO[C@@H]1[C@@H](OC(N)=O)[C@@H](O)[C@H](Oc2ccc3c(O)c(NC(=O)c4ccc(O)c(CC=C(C)C)c4)c(=O)oc3c2C)OC1(C)C", "method": "broth dilution", "strain": "ATCC700603", "MIC": "160 µM"}
{"SMILES": "O=C1NN=C(N=Cc2ccc(O)c(O)c2)C1=NNn1c(-c2ccccc2)nc2ccccc2c1=O", "method": "broth dilution", "time": "24 h", "MIC": "53.5 µM"}
{"SMILES": "CNC(C)C1CCC(N)C(OC2C(N)CC(N)C(OC3OCC(C)(O)C(NC)C3O)C2O)O1 (stereo not drawn)", "MIC": "0.25 µg/mL"}
{"SMILES": "CNC(=O)c1cc(Oc2ccc(NC(=O)Nc3ccc(Cl)c(C(F)(F)F)c3)cc2)ccn1", "strain": "DSM30104", "MIC": "> 100 µM"}
{"SMILES": "CC1(C)S[C@@H]2[C@H](NC(=O)COc3ccccc3)C(=O)N2[C@H]1C(=O)O", "time": "18 h", "setting": "clinical isolate", "MIC": "> 128 µg/mL"}
{"SMILES": "CO[C@@H](C(N)=O)[C@H](NC(=O)c1ccc(NC(=O)c2ccc(C#N)cc2)cc1)C(=O)Nc1ccc(C(=O)Nc2ccc(C(=O)Nc3ccc(C(=O)O)cc3)c(O)c2OC(C)C)cc1", "strain": "DSM30104", "MIC": "8 µg/mL"}
{"SMILES": "Cn1c(SCc2ccc(Cl)cc2)nnc1-c1cncc(C#Cc2ccccc2)c1", "MIC": "≥ 20 µg/mL"}
{"SMILES": "CN[C@@H]1[C@@H](O)[C@@H](O[C@@H]2[C@@H](O)[C@H](O[C@H]3OC(CNCCO)=CC[C@H]3N)[C@@H](N)C[C@H]2NC(=O)[C@@H](O)CCN)OC[C@]1(C)O", "MIC": "0.25 to 0.5 µg/mL"}
{"SMILES": "CCCCCCC#Cc1cncc(-c2nnc(SCc3ccc([N+](=O)[O-])cc3)n2C)c1", "MIC": "≥ 20 µg/mL"}
{"SMILES": "CC(=O)NCN1N=C(C)C(=NNn2c(-c3ccccc3)nc3ccccc3c2=O)C1=O", "method": "broth dilution", "time": "24 h", "MIC": "59.9 µM"}
{"SMILES": "CN(C)[C@@H]1C(O)=C(C(N)=O)C(=O)[C@@]2(O)C(O)=C3C(=O)c4c(cc5ccc(-c6ccccc6)cc5c4O)C[C@H]3C[C@@H]12", "method": "broth dilution", "strain": "ATCC13883", "MIC": "32 µg/mL"}
{"SMILES": "O=C1NN=C(N=Cc2ccccc2)C1=NNn1c(-c2ccccc2)nc2ccccc2c1=O", "method": "broth dilution", "time": "24 h", "MIC": "114 µM"}
{"SMILES": "O=[N+]([O-])c1ccc(/C=N/Nc2nc(Nc3ccccc3)nc(N3CCOCC3)n2)o1", "MIC": "> 120 µM"}
{"SMILES": "CC1=NN(CNc2ccc(Cl)cc2)C(=O)C1=NNn1c(-c2ccccc2)nc2ccccc2c1=O", "method": "broth dilution", "time": "24 h", "MIC": "51.5 µM"}
{"SMILES": "CCC[C@@H]1C[C@@H](C(=O)N[C@@H]([C@H]2O[C@H](SC)[C@H](O)[C@@H](O)[C@H]2O)[C@H](C)Cl)N(C)C1", "method": "broth dilution", "strain": "ATCC700603", "MIC": "640 µM"}
{"SMILES": "NC1CCCCc2c1[nH]c1ccc(Cl)c(Cl)c21 (stereo not drawn)", "method": "broth dilution", "strain": "ATCC10031", "MIC": "8 µg/mL"}
{"SMILES": "CC(C)(O/N=C(\\C(=O)N[C@@H]1C(=O)N2C(C(=O)[O-])=C(C[n+]3ccccc3)CS[C@H]12)c1csc(N)n1)C(=O)O", "method": "broth dilution", "strain": "ATCC10031", "time": "18 h", "MIC": "2 µg/mL"}
{"SMILES": "C/C(=C\\C(=O)OCCCCCCCCC(=O)O)C[C@@H]1OC[C@H](C[C@@H]2O[C@H]2[C@@H](C)[C@H](C)O)[C@@H](O)[C@H]1O", "method": "broth dilution", "strain": "ATCC700603", "MIC": "160 µM"}
{"SMILES": "CCCCCCC#Cc1cncc(-c2nnc(SCc3ccc(Cl)cc3)n2C2CC2)c1", "MIC": "≥ 20 µg/mL"}
{"SMILES": "Cc1c(CN(C)C(=O)/C=C/c2cnc3c(c2)CC(CCN)C(=O)N3)oc2ccccc12.Cl (stereo not drawn)", "method": "broth dilution", "strain": "BAA1705", "MIC": "16 µg/mL"}
{"SMILES": "CN(C)[C@@H]1C(O)=C(C(N)=O)C(=O)[C@@]2(O)C(O)=C3C(=O)c4c(cc5ccc(CN6CC(F)(F)C6)cc5c4O)C[C@H]3C[C@@H]12", "method": "broth dilution", "strain": "ATCC13883", "MIC": "32 µg/mL"}
{"SMILES": "CO/N=C(\\C(=O)N[C@@H]1C(=O)N2C(C(=O)[O-])=C(C[N+]3(C)CCCC3)CS[C@H]12)c1csc(N)n1", "method": "broth dilution", "strain": "ATCC700603", "MIC": "1.3 µM"}
{"SMILES": "CN(C)[C@@H]1C(O)=C(C(N)=O)C(=O)[C@@]2(O)C(O)=C3C(=O)c4c(cc5ccc(CN6CCCCC6)cc5c4O)C[C@H]3C[C@@H]12", "method": "broth dilution", "strain": "ATCC13883", "MIC": "4 µg/mL"}
{"SMILES": "CCCCCC/C=C\\CCCCCCCCCc1cc(O)cc(O)c1", "method": "broth dilution", "strain": "ATCC10031", "MIC": "> 64 µg/mL"}
{"SMILES": "CN(C)[C@@H]1C(O)=C(C(N)=O)C(=O)[C@@]2(O)C(O)=C3C(=O)c4c(cc5ccc(CN(C)S(C)(=O)=O)cc5c4O)C[C@H]3C[C@@H]12", "method": "broth dilution", "strain": "ATCC13883", "MIC": "32 µg/mL"}
{"SMILES": "O=C1CN(/N=C/c2ccc([N+](=O)[O-])o2)C(=O)N1", "method": "broth dilution", "strain": "ATCC700603", "MIC": "320 µM"}
{"SMILES": "CC1=NN(CNc2ccccc2[N+](=O)[O-])C(=O)C1=NNn1c(-c2ccccc2)nc2ccccc2c1=O", "method": "broth dilution", "time": "24 h", "MIC": "50.4 µM"}
{"SMILES": "O=C(Nc1ccc(S(=O)(=O)c2nccs2)cc1)c1cc(N=Nc2nccs2)ccc1O", "method": "broth dilution", "MIC": "100 µg/mL"}
{"SMILES": "NC1CCCCc2c1[nH]c1cc(Cl)c(Cl)cc21 (stereo not drawn)", "method": "broth dilution", "strain": "ATCC10031", "MIC": "2 µg/mL"}
{"SMILES": "CCCCCCC#Cc1cncc(-c2nnc(SCc3ccc([N+](=O)[O-])o3)n2C)c1", "MIC": "≥ 20 µg/mL"}
{"SMILES": "O=C(Nc1ccc([N+](=O)[O-])cc1F)c1ccccc1O", "method": "broth dilution", "strain": "BAA1705", "MIC": "> 64 µg/mL"}
{"SMILES": "O=C(O)c1cn(C2CC2)c2cc(N3CCNCC3)c(F)cc2c1=O", "strain": "DSM30104", "MIC": "≤ 0.03 µg/mL"}
{"SMILES": "O=C(O)c1cn(C2CC2)c2cc(N3CCNCC3)c(F)cc2c1=O", "method": "broth dilution", "time": "24 h", "MIC": "0.57 µM"}
{"SMILES": "CC1(C)S[C@@H]2[C@H](/N=C/N3CCCCCC3)C(=O)N2[C@H]1C(=O)O", "method": "broth dilution", "strain": "ATCC700603", "MIC": "2.5 µM"}
{"SMILES": "C/C(=C\\c1ccc(C#N)cc1)C(=O)Nc1ccc(C(=O)N[C@@H](CC(N)=O)C(=O)Nc2ccc(C(=O)Nc3ccc(C(=O)Nc4ccc(C(=O)O)cc4)c(O)c3OC(C)C)cc2)cc1", "strain": "DSM30104", "MIC": "> 64 µg/mL"}
{"SMILES": "C[C@H]1COc2c(N3CCN(C)CC3)c(F)cc3c(=O)c(C(=O)O)cn1c23", "method": "broth dilution", "strain": "ATCC700603", "MIC": "0.16 µM"}
{"SMILES": "CCn1cc(C(=O)O)c(=O)c2cc(F)c(N3CCNCC3)cc21", "method": "broth dilution", "strain": "ATCC43816", "MIC": "2 µM"}
{"SMILES": "Cc1c(CN(C)C(=O)/C=C/c2cnc3c(c2)CCC(=O)N3)oc2ccccc12", "method": "broth dilution", "MIC": "> 32 µg/mL"}
{"SMILES": "CC[C@H]1OC(=O)[C@H](C)[C@@H](O[C@H]2C[C@@](C)(OC)[C@@H](O)[C@H](C)O2)[C@H](C)[C@@H](O[C@@H]2O[C@H](C)C[C@H](N(C)C)[C@H]2O)[C@](C)(O)C[C@@H](C)C(=O)[C@H](C)[C@@H](O)[C@]1(C)O", "method": "broth dilution", "strain": "ATCC700603", "MIC": "160 µM"}
